Data set [1] concerns the target T1, Amine oxidase [flavin-containing] B (Homo sapiens, UniProt P27338).
T1 sequence (P27338 whole entry): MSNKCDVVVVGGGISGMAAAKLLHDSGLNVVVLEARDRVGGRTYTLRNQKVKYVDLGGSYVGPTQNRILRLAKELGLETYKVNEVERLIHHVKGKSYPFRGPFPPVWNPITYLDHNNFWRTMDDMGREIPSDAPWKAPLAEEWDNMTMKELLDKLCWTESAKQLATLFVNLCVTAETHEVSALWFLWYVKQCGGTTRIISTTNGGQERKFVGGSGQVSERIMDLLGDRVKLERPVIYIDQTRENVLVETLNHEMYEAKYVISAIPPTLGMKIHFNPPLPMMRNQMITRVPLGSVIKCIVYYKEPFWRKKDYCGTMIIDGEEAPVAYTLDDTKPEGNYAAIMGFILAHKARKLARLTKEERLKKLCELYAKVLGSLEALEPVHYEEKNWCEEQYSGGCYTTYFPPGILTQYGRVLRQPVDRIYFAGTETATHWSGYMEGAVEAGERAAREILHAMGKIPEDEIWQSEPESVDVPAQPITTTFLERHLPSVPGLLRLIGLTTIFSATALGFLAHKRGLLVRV
In words: biochemical. Type of data set: cell-based.

In data set [2] the target is T2, Amine oxidase [flavin-containing] A (Homo sapiens, UniProt P21397).
T2 sequence (P21397 whole entry): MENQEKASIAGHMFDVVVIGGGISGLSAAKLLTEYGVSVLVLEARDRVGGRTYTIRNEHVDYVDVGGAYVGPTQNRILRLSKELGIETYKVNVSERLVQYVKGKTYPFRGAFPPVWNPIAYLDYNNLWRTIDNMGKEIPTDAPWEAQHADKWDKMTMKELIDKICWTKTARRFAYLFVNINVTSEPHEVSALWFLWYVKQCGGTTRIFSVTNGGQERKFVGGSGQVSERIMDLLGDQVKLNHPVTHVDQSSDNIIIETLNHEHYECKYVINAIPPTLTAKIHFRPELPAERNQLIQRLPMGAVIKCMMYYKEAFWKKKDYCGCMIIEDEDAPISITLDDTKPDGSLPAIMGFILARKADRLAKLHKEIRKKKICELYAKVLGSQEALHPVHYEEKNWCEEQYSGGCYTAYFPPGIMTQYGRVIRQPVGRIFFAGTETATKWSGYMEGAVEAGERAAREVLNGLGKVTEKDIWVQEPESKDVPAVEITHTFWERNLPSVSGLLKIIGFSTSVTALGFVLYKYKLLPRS
In words: Inhibition of human recombinant microsomal MAOA expressed in baculovirus infected BTI-TN-5B1- 4 cells using p-tyramine as substrate assessed as decrease in H2O2 production at 100 uM after 15 mins by amplex red-based fluorescence assay. The conditions noted are these: 0.25 h.

The next data set is filed under the species Homo sapiens. In words: Selectivity index, ratio of IC50 for human recombinant microsomal MAOA to IC50 for human recombinant microsomal MAOB.
For data set [3], the target named is T1, Amine oxidase [flavin-containing] B. The data set is described as follows: Reversible inhibition of human recombinant microsomal MAOB expressed in baculovirus infected BTI-TN-5B1- 4 cells assessed as decrease in H2O2 production at 40 nM after 15 mins by amplex red-based fluorescence assay. The conditions noted are these: 0.25 h, 0.04 µM.
For data set [4] the target is unchanged. The data set is described as follows: Binding affinity to human recombinant microsomal MAOB expressed in baculovirus infected BTI-TN-5B1- 4 cells assessed as decrease in H2O2 production at 12.5 nM after 15 mins by amplex red-based fluorescence assay. To be noted: 0.25 h, 0.0125 µM.
Data set [5] shares this target. The data set is described as follows: Noncompetitive inhibition of human recombinant microsomal MAOB expressed in baculovirus infected BTI-TN-5B1- 4 cells using p-tyramine as substrate assessed as decrease in H2O2 production by Lineweaver-Burk plot analysis. An outline of the steps: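 Substrate-dependent kinetic experiments on hMAO-B. Inhibition mode was read from Lineweaver-Burk plots, and Ki was calculated from the corresponding Dixon plots.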

For data set [6] the target is unchanged. The data set is described as follows: Reversible inhibition of human recombinant microsomal MAOB expressed in baculovirus infected BTI-TN-5B1- 4 cells assessed as decrease in H2O2 production at 12.5 nM after 60 mins by amplex red-based fluorescence assay. To be noted: 1 h, 0.0125 µM.

`COc1ccc2occ(C(=O)Nc3ccc(O)cc3)c(=O)c2c1` registered an IC50 in data set [1] of 674 nM. Further, the “inhibition (INH)” value in data set [2] was “Not Active”. In addition, the Ratio IC50 in the data set filed under Homo sapiens was > 148.

On to `COc1ccc2occ(C(=O)Nc3cccc(O)c3)c(=O)c2c1`, for which, in data set [1], the IC50 was 113 nM. In addition, the “inhibition (INH)” value in data set [2] is recorded as “Not Active”. Besides, the Ratio IC50 in the data set listed under Homo sapiens is > 881.

`COc1ccc2occ(C(=O)Nc3cccc(C)c3)c(=O)c2c1` yielded an IC50 in data set [1] of 21.8 nM. Also, the “inhibition (INH)” value in data set [2] is given as “Not Active”. Moreover, in the data set listed under Homo sapiens, the Ratio IC50 is > 4590.

As for `COc1ccc2occ(C(=O)Nc3ccc(Cl)cc3)c(=O)c2c1`, it took 10.3 nM to reach half-maximal inhibition in data set [1] (IC50). Also, in data set [2], the “inhibition (INH)” value is “Not Active”. Also, in the data set listed under Homo sapiens, the Ratio IC50 was > 9700.

`COc1ccc2oc(=O)c(C(=O)Nc3cccc(C)c3)cc2c1` gave an IC50 in data set [1] of 47.2 nM. In data set [2], the “inhibition (INH)” value was “Not Active”. In addition, the Ratio IC50 in the data set filed under Homo sapiens was > 2120.

With `COc1ccc2oc(=O)c(C(=O)Nc3cccc(Cl)c3)cc2c1`, the IC50 in data set [1] is 9.03 nM. In addition, in data set [2], the “inhibition (INH)” value was “Not Active”. The Ratio IC50 in the data set filed under Homo sapiens was > 11100.

Consider `Cc1ccc(NC(=O)c2cc3cc(C)ccc3oc2=O)cc1`, for which, in data set [1], the IC50 was determined as 13.9 nM. Besides, the “inhibition (INH)” value in data set [2] is given as “Not Active”. For the same compound, in the data set filed under Homo sapiens, the Ratio IC50 was > 7190.

`COc1ccc2oc(=O)c(C(=O)Nc3ccccc3)cc2c1` registered an IC50 in data set [1] of 5.95 nM. Further, the “inhibition (INH)” value in data set [2] was “Not Active”. The Ratio IC50 in the data set listed under Homo sapiens was > 16800.

For the compound `C[C@H](NCc1ccc(OCc2cccc(F)c2)cc1)C(N)=O` [SAFINAMIDE], the “inhibition (INH)” value in data set [2] is on record as “Not Active”; in data set [3], “Active”.

The compound `Cc1ccc2oc(=O)c(C(=O)Nc3ccccc3)cc2c1` showed an IC50 in data set [1] of 15.3 nM. Besides, in data set [2], the “inhibition (INH)” value is “Not Active”. Further, the Ratio IC50 in the data set listed under Homo sapiens is > 6530.

In the case of `COc1ccc2oc(=O)c(C(=O)Nc3ccc(C)cc3)cc2c1`, half-maximal inhibition in data set [1] (IC50) was put at 19.4 nM. Further, in data set [2], the “inhibition (INH)” value is given as “Not Active”. In addition, in the data set filed under Homo sapiens, the Ratio IC50 was > 5150.

In turn, `Cc1ccc2oc(=O)c(C(=O)Nc3ccc(Cl)cc3)cc2c1` came in with an IC50 in data set [1] of 11.1 nM. Besides, the “inhibition (INH)” value in data set [2] is “Not Active”. Moreover, the Ratio IC50 in the data set listed under Homo sapiens is > 9030.

For `Cc1ccc2occ(C(=O)Nc3ccccc3)c(=O)c2c1`, the IC50 in data set [1] was determined as 21.4 nM. Further, the “inhibition (INH)” value in data set [2] was “Not Active”. Besides, the Ratio IC50 in the data set listed under Homo sapiens was > 4680.

In data set [1], `Cc1cccc(NC(=O)c2coc3ccc(C)cc3c2=O)c1` returned an IC50 of 17.1 nM. Also, the “inhibition (INH)” value in data set [2] is “Not Active”. The Ratio IC50 in the data set filed under Homo sapiens is > 5850.

In the case of `COc1ccc2oc(=O)c(C(=O)Nc3cccc(O)c3)cc2c1`, in data set [1], 229 nM corresponded to half-maximal inhibition (IC50). Besides, the “inhibition (INH)” value in data set [2] is “Not Active”. Also, in the data set listed under Homo sapiens, the Ratio IC50 is > 447.

The compound `Cc1cccc(NC(=O)c2cc3cc(C)ccc3oc2=O)c1` showed an IC50 in data set [1] of 7.52 nM. The “inhibition (INH)” value in data set [2] was “Not Active”. Also, the Ratio IC50 in the data set filed under Homo sapiens was > 13300.

For `Cc1ccc2occ(C(=O)Nc3ccc(Cl)cc3)c(=O)c2c1`, half-maximal inhibition in data set [1] (IC50) required 45.4 nM. For the same compound, in data set [2], the “inhibition (INH)” value was “Not Active”. Moreover, in the data set filed under Homo sapiens, the Ratio IC50 is > 2200.

For the compound `Cc1ccc2occ(C(=O)Nc3cccc(O)c3)c(=O)c2c1`, the IC50 in data set [1] was determined as 78.2 nM. Also, the “inhibition (INH)” value in data set [2] was “Not Active”. Further, the Ratio IC50 in the data set listed under Homo sapiens was > 1280.

For `Cc1ccc2occ(C(=O)Nc3ccc(O)cc3)c(=O)c2c1`, the IC50 in data set [1] amounted to 513 nM. For the same compound, the “inhibition (INH)” value in data set [2] is given as “Not Active”. For the same compound, in the data set listed under Homo sapiens, the Ratio IC50 is > 195.

Regarding `Cc1ccc2oc(=O)c(C(=O)Nc3cccc(Cl)c3)cc2c1`, in data set [1], the IC50 came out at 5.07 nM. Besides, the entries for the “inhibition (INH)” value in data set [2] and in data set [6] were “Not Active” and “Active”, respectively. The outcome in data set [4] was Active. Also, the Ki in data set [5] came out at 1.17 nM. Besides, the Ratio IC50 in the data set filed under Homo sapiens was > 19700.

In data set [1], `COc1ccc2occ(C(=O)Nc3cccc(Cl)c3)c(=O)c2c1` had an IC50 of 3.94 nM. Moreover, in data set [2], the “inhibition (INH)” value is reported as “Not Active”. The Ratio IC50 in the data set filed under Homo sapiens was > 25400.

The compound `COc1ccc2occ(C(=O)Nc3ccccc3)c(=O)c2c1` gave an IC50 in data set [1] of 41.8 nM. Also, the “inhibition (INH)” value in data set [2] was “Not Active”. The Ratio IC50 in the data set listed under Homo sapiens is > 2390.

Turning to `Cc1ccc(NC(=O)c2coc3ccc(C)cc3c2=O)cc1`, the IC50 in data set [1] was determined as 152 nM. Besides, the “inhibition (INH)” value in data set [2] is “Not Active”. Further, the Ratio IC50 in the data set listed under Homo sapiens was > 660.

In data set [1], `Cc1ccc2oc(=O)c(C(=O)Nc3ccc(O)cc3)cc2c1` had an IC50 of 622 nM. Moreover, the “inhibition (INH)” value in data set [2] was “Not Active”. In addition, the Ratio IC50 in the data set filed under Homo sapiens is > 161.

In turn, `Cc1ccc2oc(=O)c(C(=O)Nc3cccc(O)c3)cc2c1` returned an IC50 in data set [1] of 45.4 nM. Also, in data set [2], the “inhibition (INH)” value is recorded as “Not Active”. In addition, in the data set listed under Homo sapiens, the Ratio IC50 was > 2200.

In the case of `Cc1ccc2occ(C(=O)Nc3cccc(Cl)c3)c(=O)c2c1`, the half-inhibitory concentration (IC50) in data set [1] was 4.2 nM. Also, the “inhibition (INH)” value is reported as “Not Active” in data set [2] and “Active” in data set [6]. For the same compound, the outcome in data set [4] was Active. In addition, the inhibitory constant (Ki) in data set [5] is 2.69 nM. Besides, the Ratio IC50 in the data set filed under Homo sapiens is > 23800.

`COc1ccc2oc(=O)c(C(=O)Nc3ccc(Cl)cc3)cc2c1` had an IC50 in data set [1] of 18.9 nM. Also, in data set [2], the “inhibition (INH)” value was “Not Active”. Further, the Ratio IC50 in the data set filed under Homo sapiens is > 5290.

`COc1ccc2oc(=O)c(C(=O)Nc3ccc(O)cc3)cc2c1`: the “inhibition (INH)” value in data set [2] was “Not Active”.

On to `COc1ccc2occ(C(=O)Nc3ccc(C)cc3)c(=O)c2c1`, for which, in data set [1], the IC50 came to 211 nM. In addition, the “inhibition (INH)” value in data set [2] was “Not Active”. Moreover, the Ratio IC50 in the data set filed under Homo sapiens is > 474.

Usually IC50 stands for the concentration at which inhibition is half-maximal. Low readings indicate greater potency, high ones weaker potency. As a reminder, the Ki is a dissociation constant, usually derived from enzyme kinetics or from competition with a known ligand.

Values taken from ChEMBL document CHEMBL4038334, “Coumarin versus Chromone Monoamine Oxidase B Inhibitors: Quo Vadis?” (J Med Chem, 2017).
